Source: publication PMC3101112 (Cancer Management and Research, 2011)
Where “and” joins values, the source holds several entries; their conditions need not be identical. Equal entries are not always repeated. Where two headings read alike, the source gives them in different places.

Key:
EPHB4 [1] = target: T1, EPHB4 (Homo sapiens, UniProt P54760); settings: read-out: Biochemical Inhibition Profile IC50, EPHB4
EPHA8 = EPHA8 (Homo sapiens, UniProt P29322); assay: Biochemical inhibition profile, EPHA8; settings: read-out: Biochemical Inhibition Profile IC50, EPHA8
EPHB2 = EPHB2 (Homo sapiens, UniProt P29323); assay: Biochemical inhibition profile, EPHB2; settings: read-out: Biochemical Inhibition Profile IC50, EPHB2
EPHB4 [2] = target: T1, EPHB4; settings: read-out: Cell-Based Target Inhibition Assays IC50, pEphB4 Y590/Y596; HEK293-Clone 25; stable over-expression of EphB4
KDR = KDR (Homo sapiens, UniProt P35968); assay: Biochemical inhibition profile, KDR; settings: read-out: Biochemical Inhibition Profile IC50, KDR
[3] = Plasma pharmacokinetics in patients with relapsed AML; format: in vivo, human
How it was run: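 Relapsed AML patients got 50 mg test compound orally after an ~8 h fast, without the probe cocktail. Plasma was sampled over 48 h after a single dose and over 12 h after one week of once-daily dosing. Tmax, Cmax, AUC and oral clearance came from noncompartmental analysis.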

FLT4 = FLT4 (Homo sapiens, UniProt P35916); assay: Biochemical inhibition profile, FLT4; settings: read-out: Biochemical Inhibition Profile IC50, FLT4
[4] = tested on: human ether-à-go-go-related gene (hERG); settings: read-out: hERG IC50; ref data on file, Eli Lilly and Company; cited from earlier work
FLT3 = FLT3 (Homo sapiens, UniProt P36888); assay: Biochemical inhibition profile, FLT3; settings: read-out: Biochemical Inhibition Profile IC50, FLT3
[5] = also reversible lymphoid necrosis of Peyer's patches, skin depigmentation or whitening of the hair; cited from earlier work
EPHA1 = EPHA1 (Homo sapiens, UniProt P21709); assay: Biochemical inhibition profile, EPHA1; settings: read-out: Biochemical Inhibition Profile IC50, EPHA1
Adverse events = format: in vivo, human
How it was run: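 Five relapsed AML patients took test compound 50 mg/day as a once-daily oral capsule after an ~8 h fast, with breakfast at least 60 min later. A single-dose visit came first, then multidose treatment for four weeks (two weeks after amendment). Adverse events were graded by CTCAE v3.0. Dose-limiting toxicity definitions covered Grade ≥3 nonhematological events and Grade 3/4 QTc or blood-pressure changes.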

[6] = tested on: pFLT3, pcKIT, pS6 in AML blasts; assay: Flow cytometry of phosphoproteins in AML blasts of patients; format: in vivo, human; settings: after multiple dosing 50 mg/day; at least three patients (B, C, and E)
How it was run: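 Patient blood or marrow samples reached a central lab within 48 h. […] Peripheral CD34+CD11− cells were gated on a 3-laser FACSCanto II. Sampling was predose, day 1, 8, 15 and end of study. Read-out was MEFL.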

[7] = AML patients, single and multiple oral doses 50 mg
[8] = Visit 0, single oral dose 50 mg, Max of N 5
[9] = Visit 0, single oral dose 50 mg, Min of N 5
[10] = Visit 0, single oral dose 50 mg, individual subjects (AML patients)
[11] = Visit 1, multiple oral doses 50 mg once daily, Max of N 5
[12] = Visit 1, multiple oral doses 50 mg once daily, Min of N 5
[13] = Visit 2, after multiple oral doses 50 mg, Max of N 2
[14] = Visit 2, after multiple oral doses 50 mg, Min of N 2
[15] = Maximum CTC grade 1, n = 5 patients, regardless of causality
[16] = Maximum CTC grade 2, n = 5 patients, regardless of causality
[17] = Maximum CTC grade 3, n = 5 patients, regardless of causality
[18] = Maximum CTC grade 4, n = 5 patients, regardless of causality

T1 sequence (P54760 16-987): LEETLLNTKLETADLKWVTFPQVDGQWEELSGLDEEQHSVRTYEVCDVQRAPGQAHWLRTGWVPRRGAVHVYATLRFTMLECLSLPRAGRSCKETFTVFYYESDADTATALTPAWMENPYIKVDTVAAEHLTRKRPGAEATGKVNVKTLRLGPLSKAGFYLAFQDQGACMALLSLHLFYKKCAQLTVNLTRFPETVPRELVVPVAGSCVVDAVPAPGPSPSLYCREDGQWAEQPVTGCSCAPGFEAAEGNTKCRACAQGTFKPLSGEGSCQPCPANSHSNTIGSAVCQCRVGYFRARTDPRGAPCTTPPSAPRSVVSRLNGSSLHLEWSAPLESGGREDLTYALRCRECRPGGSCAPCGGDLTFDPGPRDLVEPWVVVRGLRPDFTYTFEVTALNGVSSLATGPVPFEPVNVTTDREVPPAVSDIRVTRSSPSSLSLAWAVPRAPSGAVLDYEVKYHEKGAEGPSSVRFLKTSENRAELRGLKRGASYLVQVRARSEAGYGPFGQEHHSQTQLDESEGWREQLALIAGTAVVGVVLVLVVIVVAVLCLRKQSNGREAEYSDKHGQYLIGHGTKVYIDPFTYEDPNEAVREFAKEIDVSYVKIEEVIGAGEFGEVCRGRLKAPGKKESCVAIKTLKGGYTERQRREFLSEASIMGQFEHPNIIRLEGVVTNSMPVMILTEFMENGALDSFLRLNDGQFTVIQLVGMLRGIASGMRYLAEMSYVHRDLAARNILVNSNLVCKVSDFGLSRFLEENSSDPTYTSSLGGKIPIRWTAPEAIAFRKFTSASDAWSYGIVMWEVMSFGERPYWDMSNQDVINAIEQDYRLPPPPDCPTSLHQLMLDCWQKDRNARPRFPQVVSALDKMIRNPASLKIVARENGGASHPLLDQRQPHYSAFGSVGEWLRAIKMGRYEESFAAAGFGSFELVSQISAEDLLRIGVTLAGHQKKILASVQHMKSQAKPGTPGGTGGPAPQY
EPHB2, sequence (P29323 19-1055): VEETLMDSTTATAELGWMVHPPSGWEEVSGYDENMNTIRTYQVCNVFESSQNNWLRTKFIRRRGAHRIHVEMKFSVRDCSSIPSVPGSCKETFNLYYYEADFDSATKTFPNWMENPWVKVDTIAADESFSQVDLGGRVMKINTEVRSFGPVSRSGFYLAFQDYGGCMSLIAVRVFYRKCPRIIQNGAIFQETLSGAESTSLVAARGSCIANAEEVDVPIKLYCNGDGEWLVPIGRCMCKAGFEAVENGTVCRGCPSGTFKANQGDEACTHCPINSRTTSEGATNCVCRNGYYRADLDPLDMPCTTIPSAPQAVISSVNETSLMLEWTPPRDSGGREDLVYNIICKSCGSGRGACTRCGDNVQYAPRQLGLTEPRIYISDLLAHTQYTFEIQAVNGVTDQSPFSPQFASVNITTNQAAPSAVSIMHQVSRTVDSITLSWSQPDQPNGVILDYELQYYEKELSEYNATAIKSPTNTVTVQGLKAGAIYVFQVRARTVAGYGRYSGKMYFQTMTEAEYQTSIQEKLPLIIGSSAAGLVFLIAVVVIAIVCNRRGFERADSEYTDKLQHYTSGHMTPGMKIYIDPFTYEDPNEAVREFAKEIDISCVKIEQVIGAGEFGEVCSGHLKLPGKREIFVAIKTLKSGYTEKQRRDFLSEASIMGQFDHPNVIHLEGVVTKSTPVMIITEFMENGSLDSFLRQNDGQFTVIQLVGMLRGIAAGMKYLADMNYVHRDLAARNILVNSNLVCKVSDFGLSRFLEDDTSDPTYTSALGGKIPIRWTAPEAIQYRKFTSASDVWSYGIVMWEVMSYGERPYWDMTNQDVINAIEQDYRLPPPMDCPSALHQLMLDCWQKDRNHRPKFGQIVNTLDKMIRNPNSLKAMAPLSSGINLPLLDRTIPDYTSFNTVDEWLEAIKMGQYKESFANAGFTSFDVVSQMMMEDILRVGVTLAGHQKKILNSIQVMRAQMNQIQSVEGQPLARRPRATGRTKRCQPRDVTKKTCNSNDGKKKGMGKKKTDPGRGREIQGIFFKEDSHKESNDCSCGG
EPHA8, sequence (P29322 28-1005): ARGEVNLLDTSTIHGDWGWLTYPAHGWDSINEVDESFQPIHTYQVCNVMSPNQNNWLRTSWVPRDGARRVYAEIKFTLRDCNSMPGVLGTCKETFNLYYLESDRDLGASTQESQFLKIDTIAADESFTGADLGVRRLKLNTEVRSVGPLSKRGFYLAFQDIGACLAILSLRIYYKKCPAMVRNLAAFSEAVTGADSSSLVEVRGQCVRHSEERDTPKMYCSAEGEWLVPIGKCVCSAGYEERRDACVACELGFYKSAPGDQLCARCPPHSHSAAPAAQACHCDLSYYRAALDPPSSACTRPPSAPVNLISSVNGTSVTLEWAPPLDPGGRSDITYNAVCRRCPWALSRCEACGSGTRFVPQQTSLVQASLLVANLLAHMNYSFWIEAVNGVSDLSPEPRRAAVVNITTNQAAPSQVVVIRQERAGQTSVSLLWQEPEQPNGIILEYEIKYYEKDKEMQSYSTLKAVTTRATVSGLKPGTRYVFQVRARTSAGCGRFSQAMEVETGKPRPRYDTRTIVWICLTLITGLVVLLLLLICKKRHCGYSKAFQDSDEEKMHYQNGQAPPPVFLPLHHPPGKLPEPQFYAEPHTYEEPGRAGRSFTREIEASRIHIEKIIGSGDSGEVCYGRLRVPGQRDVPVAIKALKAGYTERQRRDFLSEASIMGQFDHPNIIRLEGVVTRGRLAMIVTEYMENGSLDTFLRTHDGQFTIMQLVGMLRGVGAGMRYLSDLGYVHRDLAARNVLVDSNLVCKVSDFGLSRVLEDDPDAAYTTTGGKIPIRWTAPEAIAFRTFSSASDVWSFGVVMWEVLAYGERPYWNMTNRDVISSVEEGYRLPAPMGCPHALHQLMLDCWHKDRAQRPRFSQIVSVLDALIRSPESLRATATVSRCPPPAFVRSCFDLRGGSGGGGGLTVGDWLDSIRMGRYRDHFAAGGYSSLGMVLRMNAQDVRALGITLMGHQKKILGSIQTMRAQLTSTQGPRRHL
FLT3, sequence (P36888 27-993): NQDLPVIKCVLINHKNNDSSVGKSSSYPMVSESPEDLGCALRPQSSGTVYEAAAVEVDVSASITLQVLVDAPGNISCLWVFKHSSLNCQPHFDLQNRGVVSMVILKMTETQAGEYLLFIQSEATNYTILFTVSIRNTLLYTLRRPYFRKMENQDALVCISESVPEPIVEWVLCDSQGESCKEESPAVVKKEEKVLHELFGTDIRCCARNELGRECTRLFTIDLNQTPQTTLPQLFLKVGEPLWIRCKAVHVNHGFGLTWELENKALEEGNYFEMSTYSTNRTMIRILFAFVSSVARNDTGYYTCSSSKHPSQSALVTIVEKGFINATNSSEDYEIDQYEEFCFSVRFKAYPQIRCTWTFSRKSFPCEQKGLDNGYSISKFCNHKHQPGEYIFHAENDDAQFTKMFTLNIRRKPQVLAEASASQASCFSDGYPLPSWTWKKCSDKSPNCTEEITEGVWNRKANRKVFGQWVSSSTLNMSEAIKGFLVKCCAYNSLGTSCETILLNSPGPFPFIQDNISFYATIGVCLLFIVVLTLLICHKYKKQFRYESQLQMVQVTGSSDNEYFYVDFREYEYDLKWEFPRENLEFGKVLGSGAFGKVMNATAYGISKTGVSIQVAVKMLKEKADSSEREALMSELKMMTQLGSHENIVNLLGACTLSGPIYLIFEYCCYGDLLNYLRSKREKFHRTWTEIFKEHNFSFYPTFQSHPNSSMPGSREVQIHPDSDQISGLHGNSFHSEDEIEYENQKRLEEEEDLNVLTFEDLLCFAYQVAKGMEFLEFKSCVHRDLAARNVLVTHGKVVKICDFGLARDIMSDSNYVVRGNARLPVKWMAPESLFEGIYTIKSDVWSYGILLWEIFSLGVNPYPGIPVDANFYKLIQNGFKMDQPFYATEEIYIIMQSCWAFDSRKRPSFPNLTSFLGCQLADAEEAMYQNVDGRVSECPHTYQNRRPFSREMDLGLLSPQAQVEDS
EPHA1, sequence (P21709 26-976): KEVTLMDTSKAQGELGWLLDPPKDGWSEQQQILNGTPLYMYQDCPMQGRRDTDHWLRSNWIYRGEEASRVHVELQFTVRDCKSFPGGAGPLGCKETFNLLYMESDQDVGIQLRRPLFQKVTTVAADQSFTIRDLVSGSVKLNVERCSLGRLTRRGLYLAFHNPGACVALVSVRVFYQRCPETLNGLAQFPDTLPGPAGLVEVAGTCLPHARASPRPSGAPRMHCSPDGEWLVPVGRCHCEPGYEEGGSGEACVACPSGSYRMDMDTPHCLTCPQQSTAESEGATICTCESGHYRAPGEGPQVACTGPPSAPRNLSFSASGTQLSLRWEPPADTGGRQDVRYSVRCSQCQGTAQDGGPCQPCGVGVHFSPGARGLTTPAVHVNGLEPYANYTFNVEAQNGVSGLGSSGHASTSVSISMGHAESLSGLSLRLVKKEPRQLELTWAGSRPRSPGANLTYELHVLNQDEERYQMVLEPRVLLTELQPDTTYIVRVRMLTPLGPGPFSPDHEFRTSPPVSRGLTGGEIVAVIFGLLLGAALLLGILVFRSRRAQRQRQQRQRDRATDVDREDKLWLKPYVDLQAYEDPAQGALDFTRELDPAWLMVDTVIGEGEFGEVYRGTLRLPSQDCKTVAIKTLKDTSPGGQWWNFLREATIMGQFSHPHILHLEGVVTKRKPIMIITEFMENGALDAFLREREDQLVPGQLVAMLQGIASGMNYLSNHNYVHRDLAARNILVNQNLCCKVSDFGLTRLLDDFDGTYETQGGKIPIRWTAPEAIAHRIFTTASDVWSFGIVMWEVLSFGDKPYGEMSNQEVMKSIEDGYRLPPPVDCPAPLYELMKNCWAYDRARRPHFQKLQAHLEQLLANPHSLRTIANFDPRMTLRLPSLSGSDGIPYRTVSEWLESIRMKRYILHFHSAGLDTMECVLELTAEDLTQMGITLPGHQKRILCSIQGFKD

SMILES: Cc1cc(-c2ccn3c(-c4ccc(CC(=O)Nc5cccc(C(F)(F)F)c5)c(F)c4)cnc3c2)ccn1 [LY2457546]
- IC50 (EPHB4 [1]): 39.8 nM
- IC50 (EPHA8): 33.5 nM
- IC50 (EPHB2): 45.7 nM
- IC50 (EPHB4 [2]): 9.1 nM
- IC50 (KDR): 28 nM
- Elimination within 24 hours ([3]; AML patients, 50 mg/day orally): virtually no elimination
- Accumulation in plasma [3, 7]: Extensive accumulation
- Terminal elimination half-life [3, 7]: no terminal elimination half-life could be defined
- AUC0_24, Max [3, 8]: 41500 ng·h/mL
- AUClast, Max [3, 8]: 79200 ng·h/mL
- Clast, Max [3, 8]: 1354.06 ng/mL
- Cmax, Max [3, 8]: 2406.55 ng/mL
- Tlast, Max [3, 8]: 48 h
- Tmax, Max [3, 8]: 48 h
- AUC0_24, Min [3, 9]: 1850 ng·h/mL
- AUClast, Min [3, 9]: 1850 ng·h/mL
- Clast, Min [3, 9]: 78.459 ng/mL
- Cmax, Min [3, 9]: 105.113 ng/mL
- Tlast, Min [3, 9]: 24 h
- Tmax, Min [3, 9]: 2 h
- AUC0_24 [3, 10]: 2520 ng·h/mL and 8930 ng·h/mL and 41500 ng·h/mL and 1850 ng·h/mL and 3420 ng·h/mL
- AUClast [3, 10]: 6030 ng·h/mL and 16100 ng·h/mL and 79200 ng·h/mL and 1850 ng·h/mL and 3420 ng·h/mL
- Clast [3, 10]: 154.876 ng/mL and 302.003 ng/mL and 1354.06 ng/mL and 105.113 ng/mL and 78.459 ng/mL
- Cmax [3, 10]: 154.876 ng/mL and 604.581 ng/mL and 2406.55 ng/mL and 105.113 ng/mL and 394.238 ng/mL
- Tlast [3, 10]: 48 h and 24 h
- Tmax [3, 10]: 48 h and 2 h and 4 h and 24 h
- AUC0_24, Max ([3]; Visit 1, multiple oral doses 50 mg once daily, Max of N 3): 69100 ng·h/mL
- AUClast, Max [3, 11]: 69200 ng·h/mL
- Clast, Max [3, 11]: 2830.537 ng/mL
- Cmax, Max [3, 11]: 3812.913 ng/mL
- Tlast, Max [3, 11]: 48 h
- Tmax, Max [3, 11]: 8 h
- AUC0_24, Min ([3]; Visit 1, multiple oral doses 50 mg once daily, Min of N 3): 2320 ng·h/mL
- AUClast, Min [3, 12]: 3610 ng·h/mL
- Clast, Min [3, 12]: 28.097 ng/mL
- Cmax, Min [3, 12]: 123.44 ng/mL
- Tlast, Min [3, 12]: 8 h
- Tmax, Min [3, 12]: 0 h
- AUC0_24, Max [3, 13]: 41500 ng·h/mL
- AUClast, Max [3, 13]: 93400 ng·h/mL
- Clast, Max [3, 13]: 2190.006 ng/mL
- Cmax, Max [3, 13]: 2190.006 ng/mL
- Tlast, Max [3, 13]: 48 h
- Tmax, Max [3, 13]: 48 h
- AUC0_24, Min [3, 14]: 18500 ng·h/mL
- AUClast, Min [3, 14]: 38400 ng·h/mL
- Clast, Min [3, 14]: 708.777 ng/mL
- Cmax, Min [3, 14]: 1087.972 ng/mL
- Tlast, Min [3, 14]: 48 h
- Tmax, Min [3, 14]: 0 h
- IC50 (FLT4): 1.56 nM
- IC50 [4]: 200 nM
- IC50 (FLT3): 5.1 nM
- Toxicities in preclinical toxicology studies [5]: reversible bone marrow toxicity, minimal liver inflammation, reversible physeal dysplasia
- IC50 (EPHA1): 616 nM
- Chapped lips, number of patients (Adverse events; [15]): 1
- Constipation, number of patients (Adverse events; [15]): 1
- Cough, number of patients (Adverse events; [15]): 1
- Diarrhea, number of patients (Adverse events; [15]): 2
- Epistaxis, number of patients (Adverse events; [15]): 1
- Facial swelling, number of patients (Adverse events; [15]): 1
- Fatigue, number of patients (Adverse events; [15]): 1
- Headache, number of patients (Adverse events; [15]): 3
- Hemangioma of liver, number of patients (Adverse events; [15]): 1
- Hematoma, number of patients (Adverse events; [15]): 1
- Hematuria, number of patients (Adverse events; [15]): 1
- Hemorrhoids, number of patients (Adverse events; [15]): 1
- Hepatomegaly, number of patients (Adverse events; [15]): 1
- Hyperhidrosis, number of patients (Adverse events; [15]): 1
- Hypokalemia, number of patients (Adverse events; [15]): 3
- Inguinal hernia, number of patients (Adverse events; [15]): 1
- Musculoskeletal pain, number of patients (Adverse events; [15]): 1
- Nausea, number of patients (Adverse events; [15]): 1
- Nephrolithiasis, number of patients (Adverse events; [15]): 1
- Oropharyngeal pain, number of patients (Adverse events; [15]): 1
- Osteoporosis, number of patients (Adverse events; [15]): 1
- Peripheral edema, number of patients (Adverse events; [15]): 1
- Petechiae, number of patients (Adverse events; [15]): 3
- Splenomegaly, number of patients (Adverse events; [15]): 1
- Ulcerative colitis, number of patients (Adverse events; [15]): 1
- Vertigo, number of patients (Adverse events; [15]): 1
- Anxiety, number of patients (Adverse events; [16]): 2
- Asthma, number of patients (Adverse events; [16]): 1
- Back pain, number of patients (Adverse events; [16]): 1
- Bladder spasm, number of patients (Adverse events; [16]): 1
- Constipation, number of patients (Adverse events; [16]): 1
- Epistaxis, number of patients (Adverse events; [16]): 2
- Gingival hyperplasia, number of patients (Adverse events; [16]): 1
- Hemorrhoids, number of patients (Adverse events; [16]): 1
- Hypertension, number of patients (Adverse events; [16]): 2
- Insomnia, number of patients (Adverse events; [16]): 1
- Keratoconjunctivitis sicca, number of patients (Adverse events; [16]): 1
- Stomatitis, number of patients (Adverse events; [16]): 1
- Urticaria, number of patients (Adverse events; [16]): 1
- Anal abscess, number of patients (Adverse events; [17]): 1
- Asthenia (muscle weakness), number of patients (Adverse events; [17]): 1
- Breast cellulitis, number of patients (Adverse events; [17]): 1
- Catheter-related infection, number of patients (Adverse events; [17]): 1
- Febrile neutropenia, number of patients (Adverse events; [17]): 2
- Fungal sepsis, number of patients (Adverse events; [17]): 1
- Hypotension, number of patients (Adverse events; [17]): 1
- Neutropenic sepsis, number of patients (Adverse events; [17]): 1
- Hemorrhage, number of patients (Adverse events; [18]): 1
- Hypophosphatemia, number of patients (Adverse events; [18]): 1
- Adverse events that were Grade 1 or 2 (Adverse events; five patients, 50 mg/day orally): 81%
- Dose-limiting toxicity (Adverse events; one patient (C) of five, 50 mg/day orally): generalized muscle weakness (Grade 3)
- Expression of pFLT3 and pcKIT [6]: reduced expression
